Test results as given in ChEMBL document CHEMBL5705901, “Exploiting selective BCL-2 family inhibitors to dissect cell survival dependencies and define improved strategies for cancer therapy” (Sci Transl Med, 2015).
Calls of active or inactive are those of the source. The rule behind the calls is not given here.

How the values were obtained:
EBC-1 [1] = assay: Antitumor activity against human EBC-1 cells xenografted in po dosed SCID-bg mouse assessed as tumor growth delay relative to control; format: functional
[2] = Toxicity in po dosed SCID-bg mouse assessed as tolerance; format: organism-based; settings: in vivo
MDA-MB-231 [3] = assay: Antitumor activity against LC3 positive human MDA-MB-231 cells xenografted in SCID mouse assessed as tumor growth delay at 25 mg/kg, po administered daily for 14 days relative to control; format: functional; settings: time 14 day
Method in brief: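 MDA-MB-231 LC3 metastatic breast cancer xenograft, 10 mice per group, with a vehicle control. Dosing: oral agent 25 mg/kg daily for 14 days; docetaxel 7.5 mg/kg iv once; combination gives both regimens. Mean tumor volumes tracked. TGImax = 100(1 − Tv/Cv) from mean treated vs control volumes. TGD = 100(T/C − 1) from median times to reach 1 cm3.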

A549 [4] = assay: Synergistic antitumor activity against 3 times passaged human A549 cells xenografted in po dosed SCID mouse assessed as tumor growth delay in presence of docetaxel relative to control; format: functional
Method in brief: (§1)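 Xenografts dosed with oral inhibitor plus intravenous docetaxel. TGImax = 100(1 − Tv/Cv), from mean treated and control tumor volumes; TGD = 100(T/C − 1), from median times to reach 1 cm3. Group size 5 mice (NCI-H747, A549-FP3, EBC-1, OVCAR-5), 8 (NCI-H358), 10 (NCI-H1650).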

[5] = Toxicity in Sprague-Dawley rat assessed as inhibition of granulopoiesis by measuring reduction in neutrophil count at 7 mg/kg, po administered daily for 5 days measured on day 6 in presence of docetaxel by microscopic analysis relative to control; format: organism-based; settings: in vivo, 144 h, time 6 day
Method in brief: (§2)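 Male Sprague-Dawley rats, n = 10 per group: docetaxel 5 mg/kg i.v. once, or oral inhibitor daily for 5 days (30, 50 or 7 mg/kg depending on agent), alone or combined with docetaxel, against vehicles. Total neutrophil and platelet counts in blood collected on day 6; Tukey-Kramer test versus vehicle.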

[6] = Toxicity in Sprague-Dawley rat assessed as inhibition of […] by measuring reduction in circulating platelets at 7 mg/kg, po administered daily for 5 days and measured on day 6 by microscopic analysis; format: organism-based; settings: in vivo, 144 h, time 6 day; method in brief: as §2
EBC-1 [7] = assay: Synergistic antitumor activity against human EBC-1 cells xenografted in po dosed SCID-bg mouse assessed as tumor growth delay in presence of docetaxel relative to control; format: functional; method in brief: as §1
[8] = biological target: Apoptosis regulator Bcl-2 (Homo sapiens, UniProt P10415); assay: Binding affinity to Bcl-2 (unknown origin) assessed as dissociation constant incubated for 1 hrs by TR-FRET assay
[9] = Toxicity in po dosed SCID-bg mouse assessed as tolerance in presence of docetaxel; format: organism-based; settings: in vivo
NCI-H1650 [10] = assay: Synergistic antitumor activity against human NCI-H1650 cells xenografted in SCID-bg mouse assessed as tumor growth delay at 25 mg/kg, po coadministered with docetaxel once daily for 14 days relative to control; format: functional; settings: time 14 day; method in brief: as §1
NCI-H1650 [11] = assay: Synergistic antitumor activity against human NCI-H1650 cells xenografted in SCID-bg mouse assessed as maximum tumor growth inhibition at 25 mg/kg, po coadministered with docetaxel once daily for 14 days relative to control; format: functional; settings: NCI-H1650, 336 h, time 14 day, read-out: TGI; method in brief: as §1
OVCAR-5 = assay: Synergistic antitumor activity against human OVCAR-5 cells xenografted in po dosed SCID mouse assessed as maximum tumor growth inhibition in presence of docetaxel relative to control; format: functional; method in brief: as §1
NCI-H747 = assay: Synergistic antitumor activity against human NCI-H747 cells xenografted in po dosed SCID-bg mouse assessed as tumor growth delay in presence of docetaxel relative to control; format: functional; method in brief: as §1
MDA-MB-361 = assay: Synergistic antiproliferative activity against human MDA-MB-361 cells assessed as reduction in cell viability by measuring bliss sum score incubated for 72 hrs in presence of docetaxel by CellTiter-Glo cell vaibility assay; format: functional
A549 [12] = assay: Synergistic antiproliferative activity against human A549 cells assessed as reduction in cell viability by measuring bliss sum score incubated for 72 hrs in presence of docetaxel by CellTiter-Glo cell vaibility assay; format: functional
Hs-578T = assay: Synergistic antiproliferative activity against human Hs-578T cells assessed as reduction in cell viability by measuring bliss sum score incubated for 72 hrs in presence of docetaxel by CellTiter-Glo cell vaibility assay; format: functional
NCI-H1650 [13] = assay: Synergistic antiproliferative activity against human NCI-H1650 cells assessed as reduction in cell viability by measuring bliss sum score incubated for 72 hrs in presence of docetaxel by CellTiter-Glo cell vaibility assay; format: functional
NCI-H661 = assay: Synergistic antiproliferative activity against human NCI-H661 cells assessed as reduction in cell viability by measuring bliss sum score incubated for 72 hrs in presence of docetaxel by CellTiter-Glo cell vaibility assay; format: functional
ZR-75-1 = assay: Synergistic antiproliferative activity against human ZR-75-1 cells assessed as reduction in cell viability by measuring bliss sum score incubated for 72 hrs in presence of docetaxel by CellTiter-Glo cell vaibility assay; format: functional
EBC-1 [14] = assay: Antagonistic antiproliferative activity against human EBC-1 cells assessed as reduction in cell viability by measuring bliss sum score incubated for 72 hrs in presence of docetaxel by CellTiter-Glo cell vaibility assay; format: functional
NCI-H1975 = assay: Synergistic antiproliferative activity against human NCI-H1975 cells assessed as reduction in cell viability by measuring bliss sum score incubated for 72 hrs in presence of docetaxel by CellTiter-Glo cell vaibility assay; format: functional
OVCAR-8 = assay: Synergistic antiproliferative activity against human OVCAR-8 cells assessed as reduction in cell viability by measuring bliss sum score incubated for 72 hrs in presence of docetaxel by CellTiter-Glo cell vaibility assay; format: functional
MDA-MB-436 = assay: Antagonistic antiproliferative activity against human MDA-MB-436 cells assessed as reduction in cell viability by measuring bliss sum score incubated for 72 hrs in presence of docetaxel by CellTiter-Glo cell vaibility assay; format: functional
HCC1954 = assay: Induction of apoptosis in human HCC1954 cells assessed as accumulation of cells with sub-G0-G1 DNA content at 1 uM incubated for 48 hrs in presence of docetaxel by flow cytometric analysis; format: functional, cell-based
BT-474 = assay: Induction of apoptosis in human BT-474 cells assessed as accumulation of cells with sub-G0-G1 DNA content at 1 uM incubated for 48 hrs in presence of docetaxel by flow cytometric analysis; format: functional, cell-based
HCC38 = assay: Induction of apoptosis in human HCC38 cells assessed as accumulation of cells with sub-G0-G1 DNA content at 1 uM incubated for 48 hrs in presence of docetaxel by flow cytometric analysis; format: functional, cell-based
MDA-MB-453 = assay: Induction of apoptosis in human MDA-MB-453 cells assessed as accumulation of cells with sub-G0-G1 DNA content at 1 uM incubated for 48 hrs in presence of docetaxel by flow cytometric analysis; format: functional, cell-based
MDA-MB-231 [15] = assay: Induction of apoptosis in LC3 positive human MDA-MB-231 cells assessed as accumulation of cells with sub-G0-G1 DNA content at 1 uM incubated for 48 hrs in presence of docetaxel by flow cytometric analysis; format: functional, cell-based

Apoptosis regulator Bcl-2, sequence (P10415 whole entry): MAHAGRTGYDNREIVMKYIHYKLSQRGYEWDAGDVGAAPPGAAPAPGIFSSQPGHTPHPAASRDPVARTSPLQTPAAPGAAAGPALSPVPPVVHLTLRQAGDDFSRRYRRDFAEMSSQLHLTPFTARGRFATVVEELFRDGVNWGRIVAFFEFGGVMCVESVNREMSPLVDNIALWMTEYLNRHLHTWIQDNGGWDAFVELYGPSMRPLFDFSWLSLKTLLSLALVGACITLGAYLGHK

In the case of `Cc1c(-c2ccc(N3CCc4cccc(C(=O)Nc5nc6ccccc6s5)c4C3)nc2C(=O)O)cnn1CC12CC3CC(CC(C3)C1)C2`, the Activity (EBC-1 [1]) is reported as 22%, the Activity [2] is reported as “Non-Toxic” and the Activity (MDA-MB-231 [3]) is reported as 55%. The Activity (A549 [4]) was 131%, the Activity [5] was “Toxic” and the Activity [6] was “Toxic”. For the same compound, the Activity (EBC-1 [7]) was 94%, the Ki [8] was 6 nM and the Activity [9] was “Non-Toxic”. For the same compound, the Activity (NCI-H1650 [10]) was 170%, the inhibition in vivo at 25 mg/kg (NCI-H1650 [11]) was 98% and the TGI (OVCAR-5) was 57%. It also gave an Activity (NCI-H747) of 167%.
Work on `CN(C)CC#Cc1ccc(OCCCc2sc(N3CCc4cccc(C(=O)Nc5nc6ccccc6s5)c4C3)nc2C(=O)O)c(F)c1` [A-1155463] yielded an Activity_index (MDA-MB-361) of 110, an Activity_index (A549 [12]) of 137 and an Activity_index (Hs-578T) of 62. It also gave an Activity_index (NCI-H1650 [13]) of 312, an Activity_index (NCI-H661) of 94 and an Activity_index (ZR-75-1) of 103. The Activity_index (EBC-1 [14]) was -103, the Activity_index (NCI-H1975) was 6 and the Activity_index (OVCAR-8) was 159. It also gave an Activity_index (MDA-MB-436) of -96.
In the case of `CC1(C)CCC(c2ccc(Cl)cc2)=C(CN2CCN(c3ccc(C(=O)NS(=O)(=O)c4ccc(N[C@H](CCN5CCOCC5)CSc5ccccc5)c(S(=O)(=O)C(F)(F)F)c4)cc3)CC2)C1` [NAVITOCLAX], the Activity (HCC1954) is reported as “Active”, the Activity (BT-474) is reported as “Active” and the Activity (HCC38) is reported as “Active”. The Activity (MDA-MB-453) was “Active” and the Activity (MDA-MB-231 [15]) was “Active”.
